Screens from PubChem BioAssay.
A selection: hits, their analogues and other compounds. The true share with any hit is near 3.3%.
Exocytosis inh: blocks lytic granule exocytosis | hit rate 0.66% among 360,000 | inhibition, % at 10 µM | TALL-104 LAMP-1 surface exposure, flow cytometry; cells stimulated with thapsigargin and PMA | AID 651702;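 active = inhibition above about 55%, limit read from the data; inconclusive = no clear call, values can overlap the other calls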
Arrestin-AP2 inh: inhibitors of human beta-arrestin and AP2 interaction; inhibition, % at 10 µM; FITC-arrestin peptide / GST-AP2 beads, flow cytometry; AP2 beta2 appendage carries R879A mutation; hit rate 0.31% among 340,000;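 active = inhibition above a set limit, near 3 SD of compounds lacking own fluorescence, cut at about 54% in these data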;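 also: plate controls were DMSO wells for no effect and 5 µM unlabelled arrestin peptide for full effect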
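Measured by: flow cytometry, FL1 (488/535 nm); Material: AP2 appendage R879A on GSH beads; Evaluation: percent response; Timing: pre-incubation 12 min, peptide binding 1 h, room temperature; Also added: 50 nM FITC-arrestin peptide; Medium: PBS with 0.05% Tween 20 and 0.1% BSA.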
Myeloid diff 2: promotes myeloid progenitor differentiation | ER-HoxA9 myeloid progenitors, lysozyme-GFP differentiation, flow cytometry | calls only at 10 µM | hit rate 1% among 360,000 | AID 624256;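 active = normalized GFP-positive differentiation at or above the plate's own cutoff, the solvent-only control mean plus 3 SD; inconclusive = no clear call, values can overlap the other calls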;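 also: cells exposed to compound for four days before flow analysis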
ATG4B inhibitor: ATG4B (human) cysteine protease inhibition; Q9Y4P1; ATG4B cleavage of LC3-PLA2, NBD-HPC fluorescence, 1 h; inhibition, % at 8.33 µM; hit rate 0.51% among 340,000; AID 504462; in the data active = inhibition above about 40%
Target sequence (Q9Y4P1 whole entry, looked up): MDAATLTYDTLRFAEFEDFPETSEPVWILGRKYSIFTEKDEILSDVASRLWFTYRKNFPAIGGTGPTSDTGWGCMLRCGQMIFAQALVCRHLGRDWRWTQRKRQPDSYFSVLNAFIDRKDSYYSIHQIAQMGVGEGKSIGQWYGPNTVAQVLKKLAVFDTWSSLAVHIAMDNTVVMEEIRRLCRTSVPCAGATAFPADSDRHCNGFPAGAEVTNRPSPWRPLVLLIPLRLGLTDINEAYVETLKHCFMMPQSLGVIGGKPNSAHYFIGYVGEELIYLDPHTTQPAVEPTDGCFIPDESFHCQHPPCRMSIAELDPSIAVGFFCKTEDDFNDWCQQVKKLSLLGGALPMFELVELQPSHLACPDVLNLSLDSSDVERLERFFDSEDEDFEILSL
CendR NRP1 mod: alters CendR peptide binding to human NRP-1. hit rate 0.85% among 360,000. AID 602438. inhibition, % at 25 µM. FAM-RPARPAR peptide binding to NRP-1, fluorescence polarization. O14786;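 active = inhibition or corrected inhibition above about 18%, plus a signal ratio from 0.5 to 1.5, limit read from the data, passing the limit was not always enough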
ABCB6 inh 2: inhibitors of human ABC transporter ABCB6; Q9NP58; K562-ABCB6 porphyrin accumulation, flow cytometry, 1 h; stronger effect = lower value; fluorescence ratio to DMSO, % at 10 µM; hit rate 0.19% among 360,000; AID 602162;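 active = fluorescence ratio to DMSO below 75%, the collection mean minus 3 SD; inconclusive = too few cells collected in the well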;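 also: signal is porphyrin accumulated inside mitochondria; 100% equals median channel fluorescence of DMSO control wells; lower ratio means ABCB6 inhibition with less porphyrin fluorescence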
PLA2 ctr: PLA2 (human) inhibition in ATG4B counter-screen. shares compounds with ATG4B inhibitor. purified PLA2, NBD-C6-HPC fluorescence, 45 min. inhibition, % at 8.33 µM. hit rate 66% among 1,600; in the data active = inhibition above about 50%
Target sequence (P04054 whole entry, looked up): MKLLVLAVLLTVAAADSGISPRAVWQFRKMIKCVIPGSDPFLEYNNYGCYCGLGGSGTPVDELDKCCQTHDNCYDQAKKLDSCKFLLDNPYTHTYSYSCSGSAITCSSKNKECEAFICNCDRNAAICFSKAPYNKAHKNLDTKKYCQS
* = called active by the depositor.

`CCOC(=O)Cn1ncn(-c2ccc(OC(F)(F)F)cc2)c1=O` gave Exocytosis inh -3.3, Arrestin-AP2 inh -26.8, Myeloid diff 2 inactive, ATG4B inhibitor 1.8, CendR NRP1 mod -6.6 and ABCB6 inh 2 97.0.
Screening CCOC(=O)Cn1nnnc1CN(Cc1cccs1)Cc1cc2cc(C)cc(C)c2[nH]c1=O returned Exocytosis inh 4.4, Arrestin-AP2 inh 2.4, Myeloid diff 2 inactive, ATG4B inhibitor -26.2, CendR NRP1 mod -14.8 and ABCB6 inh 2 102.0.
Screening O=C(Nc1nc(-c2ccc(Cl)cc2)cs1)NC1CCCCC1 returned Exocytosis inh 5.7, Arrestin-AP2 inh 9.7, Myeloid diff 2 inactive, ATG4B inhibitor 64.3*, CendR NRP1 mod 0.9, ABCB6 inh 2 97.0 and PLA2 ctr 73.5*.
COc1ccccc1NC(=O)NCCN1CCNC1=O was read as Exocytosis inh -3.9, Arrestin-AP2 inh 5.5, Myeloid diff 2 inactive, ATG4B inhibitor -3.3, CendR NRP1 mod -7.3 and ABCB6 inh 2 107.0.
Screening O=C(NCc1ccccn1)c1cccc(S(=O)(=O)NCc2ccccc2)c1 returned Exocytosis inh -1.7, Arrestin-AP2 inh -5.2, Myeloid diff 2 inactive, ATG4B inhibitor 2.0, CendR NRP1 mod 0.1 and ABCB6 inh 2 96.0.
CC(C#N)Sc1ncnc2sc3c(c12)CCC3 (centres undefined) was read as Exocytosis inh -4.2, Arrestin-AP2 inh -1.2, Myeloid diff 2 inactive, ATG4B inhibitor 49.2*, CendR NRP1 mod 0.5, ABCB6 inh 2 92.0 and PLA2 ctr 47.7.
Cc1cc(Br)c(OCc2ccc(C(=O)N/N=C3\CC4CC=CC34)cc2)c(Br)c1 (centres undefined) was read as Exocytosis inh -1.0, Arrestin-AP2 inh -4.2, Myeloid diff 2 inactive, ATG4B inhibitor 47.7*, CendR NRP1 mod 0.2, ABCB6 inh 2 103.0 and PLA2 ctr 49.1.
C=C(C)C(=O)Oc1ccc(N2C(=O)[C@@H]3C4C=CC(C4)[C@@H]3C2=O)cc1 was read as Exocytosis inh -6.6, Arrestin-AP2 inh 13.4, Myeloid diff 2 inactive, ATG4B inhibitor 1.9, CendR NRP1 mod 5.1 and ABCB6 inh 2 99.0.
C#CCOCCOCCOCCNc1nc(N2CCN(C(=O)[C@H]([C@@H](C)CC)n3cc([C@@H](N)CO)nn3)CC2)nc(N2CCN(C(=O)[C@H]([C@@H](C)CC)n3cc([C@@H](N)Cc4ccc(O)cc4)nn3)CC2)n1 was read as Exocytosis inh -0.4, Arrestin-AP2 inh -1.0, Myeloid diff 2 inactive, ATG4B inhibitor -13.4, CendR NRP1 mod 10.1 and ABCB6 inh 2 98.0.
Cc1cccc(C)c1N1CCN(S(=O)(=O)c2ccc(F)cc2)CC1 was read as Exocytosis inh -0.6, Arrestin-AP2 inh -1.7, Myeloid diff 2 inactive, ATG4B inhibitor 50.8*, CendR NRP1 mod 8.2, ABCB6 inh 2 98.0 and PLA2 ctr 62.0*.
CC(=O)Nc1ccc(S(=O)(=O)NNC(=S)NCc2ccco2)cc1 was read as Exocytosis inh -8.3, Arrestin-AP2 inh 11.7, Myeloid diff 2 active, ATG4B inhibitor 9.6, CendR NRP1 mod 5.3 and ABCB6 inh 2 95.0.
For COc1ccc(C2=CC(c3sccc3C)n3nnnc3N2)cc1 (centres undefined) the results were Exocytosis inh 15.9, Arrestin-AP2 inh 5.5, Myeloid diff 2 inactive, ATG4B inhibitor 2.7, CendR NRP1 mod 7.7 and ABCB6 inh 2 96.0.
Screening Cc1c(Cl)cccc1NC(=S)NCCC(C)C returned Exocytosis inh 1.4, Arrestin-AP2 inh 5.5, Myeloid diff 2 inactive, ATG4B inhibitor 63.7*, CendR NRP1 mod -5.1, ABCB6 inh 2 97.0 and PLA2 ctr 67.4*.
Screening NCCOc1cnn(-c2ccccc2Cl)c(=O)c1Cl returned Exocytosis inh 0.8, Arrestin-AP2 inh 12.5, Myeloid diff 2 inactive, ATG4B inhibitor 2.8, CendR NRP1 mod 1.5 and ABCB6 inh 2 102.0.
O=C(O)c1cccc(-n2cccc2/C=C2\SC(=O)N(Cc3ccccc3F)C2=O)c1 was read as Exocytosis inh 0.6, Arrestin-AP2 inh -9.8, Myeloid diff 2 inactive, ATG4B inhibitor 40.2*, CendR NRP1 mod -15.6, ABCB6 inh 2 97.0 and PLA2 ctr 57.4*.
For Cc1ccc(Cl)cc1N1CCN(C(=O)CSc2nnc3n2C(C)(C)Cc2ccccc2-3)CC1 the results were Exocytosis inh -0.5, Arrestin-AP2 inh 4.7, Myeloid diff 2 inactive, ATG4B inhibitor 44.4*, CendR NRP1 mod -4.3, ABCB6 inh 2 80.0 and PLA2 ctr 69.0*.
`O=C(COc1ccccc1)Nc1nc2cc3c(cc2s1)OCO3` gave Exocytosis inh 4.0, Arrestin-AP2 inh -6.8, Myeloid diff 2 inactive, ATG4B inhibitor 2.8, CendR NRP1 mod 1.8 and ABCB6 inh 2 99.0.
`Cc1cccc(C)c1N1CCN(C(=O)Nc2ccc3c(c2)OCCO3)CC1` gave Exocytosis inh 0.8, Arrestin-AP2 inh 26.1, Myeloid diff 2 inactive, ATG4B inhibitor 44.1*, CendR NRP1 mod -5.1, ABCB6 inh 2 101.0 and PLA2 ctr 62.5*.
Screening S=C(NCc1ccc(Cl)cc1Cl)NC1CCCCC1 returned Exocytosis inh 2.6, Arrestin-AP2 inh 24.9, Myeloid diff 2 inactive, ATG4B inhibitor 44.1*, CendR NRP1 mod -7.8, ABCB6 inh 2 92.0 and PLA2 ctr 55.2*.
Screening Cc1ccc(C(=O)N/C(=C\c2ccc(-c3cccc([N+](=O)[O-])c3)o2)C(=O)NCCCN(C)C)cc1 returned Exocytosis inh 1.2, Arrestin-AP2 inh -1.3, Myeloid diff 2 inactive, ATG4B inhibitor 4.0, CendR NRP1 mod -6.2 and ABCB6 inh 2 100.0.
O=C(c1ccc(S(=O)(=O)N2CCCC2)cc1)N1CCCCC1 was read as Exocytosis inh 3.2, Arrestin-AP2 inh -6.1, Myeloid diff 2 inactive, ATG4B inhibitor -9.8, CendR NRP1 mod -3.7 and ABCB6 inh 2 100.0.
For CCN1CCN(c2c(Cl)cccc2NC(=O)c2ccc3c(c2)OCCO3)CC1 the results were Exocytosis inh -5.6, Arrestin-AP2 inh -5.5, Myeloid diff 2 inactive, ATG4B inhibitor 64.9*, CendR NRP1 mod -6.9, ABCB6 inh 2 96.0 and PLA2 ctr 66.8*.
Screening O=C1C(c2ccccc2)SC(=Nc2ccccc2)N1S(=O)(=O)c1ccccc1 (centres undefined) returned Exocytosis inh 6.9, Arrestin-AP2 inh 22.8, Myeloid diff 2 inactive, ATG4B inhibitor -3.0, CendR NRP1 mod 0.6 and ABCB6 inh 2 103.0.
Screening Cc1cc(C)n(C(C)CC(=O)Nc2ccc3c(c2)OCO3)n1 (centres undefined) returned Exocytosis inh -3.7, Arrestin-AP2 inh -7.3, Myeloid diff 2 inactive, ATG4B inhibitor -3.5, CendR NRP1 mod 2.1 and ABCB6 inh 2 100.0.
`O=C(CC(=O)c1cccs1)c1ccncc1` gave Exocytosis inh 1.1, Arrestin-AP2 inh -0.2, Myeloid diff 2 inactive, ATG4B inhibitor -4.9, CendR NRP1 mod -7.9 and ABCB6 inh 2 90.0.
